High-throughput results deposited in PubChem BioAssay by several laboratories.
RanGTP-Impb inh = inhibitors of RanGTP-importin-beta interaction, primary screen, biochemical, FRET, CFP-Ran, YFP-importin-beta, homogeneous; cell-free CFP-Ran/YFP-importin-beta FRET ratio; inhibition, % (test concentration not listed); hit rate 1.1% among 300,000;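 active = more than half of the replicate wells show a fall in the fluorescence ratio signal beyond about 16%, limit read from the data, passing the limit was not always enough; inconclusive = exactly half of the replicate wells pass the set limit; inactive = fewer than half of replicates pass the limit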;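 also: 0% = DMSO wells and 100% = Ran loaded with GDP instead of GTP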
Runt-CBFb FRET = Runt domain-CBFb interaction inhibition. Cerulean-Runt/Venus-CBFb FRET ratio 530/480, 1 h. inhibition, % at 20 µM. hit rate 0.46% among 220,000. AID 1496;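 active = inhibition over about 50% at 20 µM in the single-dose screen, limit read from the data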;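 also: 0% = DMSO wells and 100% = excess unlabeled CBFb competitor control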
Target sequence (Q01196 whole entry, looked up, the tested form may be a part): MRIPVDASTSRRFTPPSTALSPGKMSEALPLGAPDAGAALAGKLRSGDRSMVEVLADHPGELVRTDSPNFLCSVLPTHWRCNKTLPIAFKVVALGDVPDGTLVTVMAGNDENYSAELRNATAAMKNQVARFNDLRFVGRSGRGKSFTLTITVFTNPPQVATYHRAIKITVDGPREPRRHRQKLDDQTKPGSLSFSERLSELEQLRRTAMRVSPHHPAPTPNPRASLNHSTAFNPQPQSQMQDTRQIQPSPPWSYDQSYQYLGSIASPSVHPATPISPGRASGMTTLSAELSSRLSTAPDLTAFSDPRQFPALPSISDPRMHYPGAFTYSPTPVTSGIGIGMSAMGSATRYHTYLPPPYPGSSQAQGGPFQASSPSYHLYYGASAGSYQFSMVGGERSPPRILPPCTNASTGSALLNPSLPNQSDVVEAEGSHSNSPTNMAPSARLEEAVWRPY
Target sequence (Q13951 whole entry, looked up, the tested form may be a part): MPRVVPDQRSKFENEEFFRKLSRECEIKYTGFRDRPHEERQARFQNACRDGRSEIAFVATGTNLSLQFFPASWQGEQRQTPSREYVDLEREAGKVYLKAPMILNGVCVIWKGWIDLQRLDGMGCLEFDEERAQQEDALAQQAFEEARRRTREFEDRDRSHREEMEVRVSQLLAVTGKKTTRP
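Measured by: fluorescence energy transfer, 422 nm excitation, 530/480 nm emission; Assay system: Cerulean-Runt domain; Medium: Tris pH 7.5 buffer with BSA; Measure: loss of energy transfer signal; Controls: 5 µM unlabeled CBFb as full-inhibition high control; Incubation: protein complex preformed 1 h, compound exposure 1 h, room temperature, dark.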
Hck-Nef inh = human Hck-Nef kinase inhibition. P08631. hit rate 0.68% among 220,000. Recombinant Hck-YEEI plus Nef, Z-Lyte FRET kinase assay. inhibition, % at 20 µM;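 active = Hck-Nef kinase inhibition above about 50%, limit read from the data; inactive = inhibition below that limit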;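 also: 0% = DMSO with Hck plus Nef and 100% = Hck alone without Nef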
Runt-SMMHC FRET = inhibitors of human RUNX1 Runt domain binding to CBFb-SMMHC; Q01196+Q13951; Cerulean-Runt/Venus-CBFb-SMMHC FRET ratio 530/480, 1 h; inhibition, % at 20 µM; hit rate 0.74% among 220,000;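 active = mean inhibition across duplicate retests at 20 µM reaching about 50%, limit read from the data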;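 also: 0% = DMSO wells and 100% = wells with excess untagged CBFb-SMMHC; inhibitors lower the FRET ratio by blocking Runt binding to CBFb-SMMHC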
* marks the source's active call; other numbers are inactive results; ? = inconclusive; nt = not tested or not shown. Most compounds without a hit are left out; they make up all but 1.9% or so of the library.

SMILES | RanGTP-Impb inh | Runt-CBFb FRET | Hck-Nef inh | Runt-SMMHC FRET
O=C(NC(C(=O)N/N=C/c1c2ccccc2cc2ccccc12)c1n[nH]c(=O)c2ccccc12)c1ccccc1 (stereo unspecified) | 97* | 1 | -1 | 8
Cc1c(Cc2ccccc2)c(NCCN(C)C)n2c(nc3ccccc32)c1C#N | 26* | 30 | 13 | 81*
N#Cc1ccccc1NC1=CC(=O)CCC1 | 58* | -2 | 1 | 2
O=C(c1ccccc1)c1ccc2ccccc2n1 | -2 | -2 | 1 | 0
COc1ccc(/C=c2\s/c(=C(/C#N)C(=O)NCc3ccco3)n(-c3ccccc3)c2=O)cc1 | 83* | -154 | 8 | -126
CCOc1ccc(N(CC(=O)NCc2ccc(OC)cc2)S(C)(=O)=O)cc1 | -2 | nt | nt | nt
Cc1c(Br)c([N+](=O)[O-])nn1C(C)C(=O)N1CCc2ccccc2C1 (stereo unspecified) | 4 | nt | nt | nt
CCOC(=O)C1CCCN(C(=O)Cn2sc3nc(C)cc(C)c3c2=O)C1 (stereo unspecified) | 0 | -15 | -2 | 59*
CC(=O)Oc1ccc(-c2cc3c(OC(C)=O)cc(OC(C)=O)cc3oc2=O)cc1 | 123* | nt | nt | nt
COC(=O)c1ccc(C(=O)OC)c(NC(=S)N2CC(C)CC(C)C2)c1 (stereo unspecified) | ? | 14 | 8 | 29
Cc1ccc2nc(NCCC(=O)O)nc(-c3ccccc3)c2c1 | 3 | 48 | 20 | 90*
CCC(C)(C)n1nnnc1C(c1cc2ccc(OC)cc2[nH]c1=O)N1CCc2ccccc2C1 (stereo unspecified) | 16* | -20 | 3 | -5
COCCNC(=O)c1cn(C)c2ccc(S(=O)(=O)N3CCCCC3)cc2c1=O | 1 | nt | nt | nt
Cc1ccc2c(n1)sc1c(-c3ccccc3)c(C#N)c(N)nc12 | 56* | 18 | 9 | 100*
Cc1ccc(C(=O)Nc2cccc(C(F)(F)F)c2)cc1NC(=O)c1nccn1C | 2 | -3 | 40 | -5
C/C(=N\NC(=O)c1cccc(S(=O)(=O)N2CCCC2)c1)c1ccc(F)cc1 | -2 | nt | nt | nt
OCCN(CCO)c1ncnc2c1sc1nc(N3CCOCC3)c3c(c12)CCCC3 | 1 | 0 | 1 | -5
C/C(=N\Nc1nc(-c2cc(C)ccc2C)cs1)c1cc2c(ccc3ccccc32)oc1=O | 64* | 64* | 4 | nt
O=C(Cn1ncc2c([nH]c3ccccc32)c1=O)N1CCN(c2ccccn2)CC1 | 4 | nt | nt | nt
CCOC(=O)C(NC(=O)C1C(C)N1S(=O)(=O)c1ccc(C)cc1)C(=O)OCC (stereo unspecified) | 2 | nt | nt | nt
O=[N+]([O-])c1cccc(CSc2nnc(Cc3ccccc3)n2-c2ccc(F)cc2)c1 | ? | -5 | 3 | 0
N#CC1=C(N)N2C(=C(C#N)C1c1cccc(Br)c1)Nc1ccccc12 (stereo unspecified) | 28* | 20 | 4 | 64*
COc1cccc(CN(C)C(=O)[C@@H](NC(=O)c2ccc(C)cc2)C(C)C)c1 | 2 | nt | nt | nt
COc1nc(N)c(S(=O)(=O)c2ccc(C)cc2)cc1C#N | 5 | 10 | 1 | 24
CN1C[C@@H]2C(c3ccccc3)C3(c4ccc(C#N)cc4)CC2(C3)[C@H]1c1ccccc1 (stereo partly specified) | -2 | 2 | 26 | 0
SMILES | RanGTP-Impb inh | Runt-CBFb FRET | Hck-Nef inh | Runt-SMMHC FRET
O=c1cc(N2CCN(Cc3ccccc3)CC2)[nH]c(=O)n1Cc1ccc(F)cc1 | 42* | 2 | 0 | -1
CCOc1cccc(OCCOCCNC(C)(C)C)c1 | -1 | -1 | 3 | -7
CCCc1cc(=O)oc2c(CN3CCN(C)CC3)c(O)ccc12 | 7 | nt | nt | nt
COc1ccc(S(=O)(=O)NCc2cc(-c3ccccc3Cl)no2)cc1 | -1 | -2 | 19 | 1
CC(C)(C)c1ccc(C(=O)NNc2cc(N3CCOCC3)nc(N3CCOCC3)n2)cc1 | 85* | -1 | 18 | -6
COC(=O)c1ccc2[nH]c(C)c(CN3CCCC3)c(=O)c2c1 | -3 | 16 | -1 | 64*
CN1/C(=C\C=C(/C#N)C(=O)Nc2ccc(Cl)cc2)C(C)(C)c2ccccc21 | 28* | -1 | -3 | 63
COC(=O)CCC(=O)OC1(C)C(=O)C2=CN(C(CO)CO)C(c3ccc(OC)cc3)=CC2=C(Br)C1=O (stereo unspecified) | 8 | 18 | 8 | 22
COCC(C)OC(=O)C(C#N)c1nc2ccccc2nc1N1CCN(Cc2ccccc2)CC1 (stereo unspecified) | 7 | 44 | 2 | 72*
COC(=O)C1=C(C)N(CC2CCCO2)C(=O)C1 (stereo unspecified) | 17* | -1 | -1 | 2
Cc1ccc(NC(=O)Cn2nc(-c3ccccc3)nc2-c2ccccc2)c(C)c1 | 2 | -5 | 12 | -4
CCCn1c(=O)c(C(=O)NCC2CCCO2)c(O)c2ccccc21 (stereo unspecified) | 4 | -2 | 1 | -2
CCN(CC)C(=S)Nc1cc(C(=O)OC)ccc1C(=O)OC | 38* | 20 | 4 | 32
CN(CCC#N)c1ccc(/C=C(\C#N)c2ccccn2)cc1 | -27 | 4 | 47 | 79*
Cc1ccccc1Cn1c(=O)n(Cc2ccco2)c(=O)c2ccccc21 | 1 | 10 | 8 | 9
Cc1ccc(NC(=S)N2CCC(NC(=O)c3ccco3)CC2)cc1C | 0 | nt | nt | nt
CCCOC1CCCN(C(=O)CCc2nnc(CCCCc3ccccc3)o2)C1 (stereo unspecified) | 0 | -1 | 7 | -6
O=Nc1ccc(NOC(=O)c2ccccc2)cc1 | 0 | 3 | 8 | 6
COc1ccc(C(=O)/C=C/Nc2ccc(S(=O)(=O)Nc3nc(C)cc(C)n3)cc2)cc1OC | 3 | 44 | 23 | 67*
CCc1ccc(C2C(C#N)=C(N)Oc3cc(N)ccc32)cc1 (stereo unspecified) | 96* | nt | nt | nt
COCCn1c(=N)c(S(=O)(=O)c2ccc(Br)cc2)cc2c(=O)n3ccccc3nc21 | 119* | nt | nt | nt
O=[N+]([O-])c1ccc(/C=N/n2cn[nH]c2=S)cc1 | 2 | 8 | 105* | 3
CCOC(=O)c1c2ccc(OCC(=O)N/N=C/c3ccc(C)cc3)cc2n2ccccc12 | 29* | -4 | 27 | 78
CN1Cc2sc(NC(=S)NC(=O)c3ccccc3)c(C#N)c2CC1(C)C | 145* | 14 | 9 | 67*
CN1CCC(N(C)CC(C)(C)NS(=O)(=O)c2ccccc2)CC1 | 7 | 2 | 21 | 2
SMILES | RanGTP-Impb inh | Runt-CBFb FRET | Hck-Nef inh | Runt-SMMHC FRET
COc1ccc(OC)c(NC(=O)C2CCN(C(=O)c3cccs3)CC2)c1 | 0 | 66* | 25 | 2
CC(/C=C1\SC(=S)N(NS(=O)(=O)c2ccccc2)C1=O)=C\c1ccccc1 | ? | -1 | 74* | -9
CCc1ccccc1NC(=O)NC1CC2CCC(C1)N2Cc1ccco1 (stereo unspecified) | 6 | 0 | 19 | 3
CCn1c(SCc2nc(-c3ccccc3)no2)nnc1-c1ccco1 | -1 | -1 | 1 | 0
N#Cc1c(N)n(CCNC(=O)c2ccccc2)c2nc3ccccc3nc12 | 58* | 111* | 12 | 76*
CC1(C)CC(=O)c2cnc3c(C#N)cnn3c2C1 | 115* | 0 | -7 | -2
CCOc1ccc2nc(NCCCNS(=O)(=O)c3ccccc3)c(C#N)cc2c1 | 134* | 80* | 7 | 61*
N#CC1=C(N)C(C#N)(C#N)[C@H](c2cccnc2)[C@H]2CN(C(=O)OCc3ccccc3)CC=C12 | 13 | 13 | 11 | 7
